KCNQ1 inh: inhibitors of human KCNQ1 channel, primary screen, cell-based, thallium flux, high-throughput; Potassium voltage-gated channel subfamily KQT member 1 (Homo sapiens), P51787; CHO-K1 KCNQ1, FluxOR thallium flux fluorescence; hits give high values; B-score at 10 µM; 310,000 tested, 1.3% active; AID 2642, 2010;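 active means compounds whose thallium flux B-score, printed positive for inhibition, exceeds three library SD while starting fluorescence stays within three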;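 further: channel opened by potassium depolarization with thallium stimulus after 20 min compound exposure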
KCC2 mod: KCC2 cotransporter modulators, thallium flux, primary screen, cell-based, HEK293 KCC2, FluoZin-2 fluorescence, MLSMR; 190,000 tested, 2.2% active; Solute carrier family 12 member 5 (Homo sapiens), Q9H2X9; AID 1456, 2008; KCC2 cells, thallium flux FluoZin-2 fluorescence; B-score of Tl+ flux slope (higher = more flux/activation; lower = inhibition) at 10 µM;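 active means thallium flux slope and its plate-corrected score both differing from the plate sample mean at a set confidence after two filtering rounds, in either direction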;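 further: slope of fluorescence scaled to starting intensity during 10 to 20 s after thallium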
KCNQ1 act: potentiators or activators of KCNQ1 channel, primary screen, cell-based, thallium flux, high-throughput. 310,000 tested, 0.35% active. CHO-K1 KCNQ1, thallium flux FluxOR fluorescence; hits give high values. AID 2648, 2010. Potassium voltage-gated channel subfamily KQT member 1 (Homo sapiens), P51787. B-score at 10 µM;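 active means fluorescence ratio B-score, a plate-corrected score, at least three library SD, with initial intensity B-score within 5 SD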
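Doses: Single concentration per compound, DMSO matched to controls | Test system: KCNQ1-transfected CHO-K1 cells | Timing: 90 min dye loading and 20 min compound exposure, both at room temperature | Measured by: Kinetic FluxOR thallium fluorescence, 10-s 1-Hz baseline, 110-s post-stimulus read | Medium: Assay buffer with matched DMSO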
KCNK3 inh: human KCNK3 channel inhibitors, primary screen, CHO cells, FluxOR thallium flux, B-score | 340,000 tested, 0.84% active | Potassium channel subfamily K member 3 (Homo sapiens), O14649 | B-score at 10 µM | FluxOR fluorescence; hits give low values | AID 602410, 2012;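 active means B-score under library mean minus 4 SD, starting fluorescence ratio at most library mean plus 5 SD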;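 further: more negative B-score means stronger inhibition of thallium flux through KCNK3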
Target sequence (O14649 whole entry, looked up): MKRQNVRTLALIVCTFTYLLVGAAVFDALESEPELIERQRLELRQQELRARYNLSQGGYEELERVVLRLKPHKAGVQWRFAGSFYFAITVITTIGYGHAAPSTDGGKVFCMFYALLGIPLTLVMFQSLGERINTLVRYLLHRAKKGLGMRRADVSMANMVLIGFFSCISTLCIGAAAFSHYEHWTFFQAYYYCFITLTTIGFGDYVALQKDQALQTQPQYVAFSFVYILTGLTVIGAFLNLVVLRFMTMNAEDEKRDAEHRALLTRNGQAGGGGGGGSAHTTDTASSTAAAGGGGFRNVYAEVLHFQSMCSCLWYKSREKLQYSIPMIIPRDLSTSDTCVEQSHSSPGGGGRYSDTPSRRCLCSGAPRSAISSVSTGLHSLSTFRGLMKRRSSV
hERG rescue: hERG rescue from dofetilide block, primary screen, cell-based, CHO-hERG, FluxOR thallium flux, dofetilide IC70; Voltage-gated inwardly rectifying potassium channel KCNH2 (Homo sapiens), Q12809; 310,000 tested, 0.51% active; AID 1511, 2009; activation (rescue from dofetilide block), less the hit threshold, % at 10 µM; dofetilide IC70 present;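 active means activation above the mean of controls blocked by dofetilide plus 5 SD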;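 further: thallium influx through hERG after potassium depolarization seen as dye fluorescence rise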
KCNK9 inh: KCNK9 potassium channel inhibitors, primary screen, HEK293 cells, thallium flux. AID 488922, 2010. B-score at 10 µM. FluxOR thallium flux fluorescence; hits give low values. Potassium channel subfamily K member 9 (Homo sapiens), Q9NPC2. 310,000 tested, 1.2% active;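 active means ratio B-score over 3 SD below the library mean, with starting fluorescence within 5 SD of its mean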;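 further: negative B-score means less thallium flux so channel inhibition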
Target sequence (Q9NPC2 whole entry, looked up): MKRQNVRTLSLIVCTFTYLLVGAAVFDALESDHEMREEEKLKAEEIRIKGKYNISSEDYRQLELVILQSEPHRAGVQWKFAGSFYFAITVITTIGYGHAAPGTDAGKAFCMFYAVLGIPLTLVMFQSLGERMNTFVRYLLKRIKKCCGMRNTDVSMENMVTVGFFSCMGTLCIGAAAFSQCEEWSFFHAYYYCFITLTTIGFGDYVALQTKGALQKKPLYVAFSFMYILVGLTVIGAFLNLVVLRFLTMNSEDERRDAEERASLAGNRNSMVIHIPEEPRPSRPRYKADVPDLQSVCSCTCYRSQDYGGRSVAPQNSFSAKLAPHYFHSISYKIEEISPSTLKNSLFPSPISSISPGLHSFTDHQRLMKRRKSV
KCC2 sec1: KCC2 modulators in sodium-free buffer, confirmation, cell-based, HEK293 KCC2, thallium flux, secondary assay | shares compounds with KCC2 mod | FluoZin2 fluorescence; hits give high values | normalised thallium flux (F/F0 slope) at 10 µM | 3,700 tested, 15% active;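 active means thallium flux slope above the same plate's solvent-only control mean plus 3 SD; inconclusive means the two replicate wells disagree; inactive means no significant difference from solvent-only control wells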
KCC2 bumet counter: thallium flux persisting under bumetanide in KCC2 cells, confirmation, counter-screen for KCC2 modulator project, cell-based, HEK293 KCC2, FluoZin2, secondary assay 3 | shares compounds with KCC2 mod | HEK293-KCC2 + bumetanide/ouabain; hits give high values | normalized thallium flux at 10 µM | 3,700 tested, 49% active | AID 1714, 2009;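 active means thallium entry rate above the same plate's blocked-transporter control wells by more than 3 SD; inconclusive means the two repeat wells disagree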;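 further: raw slope of fluorescence over initial fluorescence between 10 and 20 s after thallium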
KCC2 secondary2: KCC2 modulators without ouabain present, confirmation, cell-based, HEK293 KCC2, thallium flux, FluoZin2, secondary assay 2. normalized thallium flux at 10 µM. thallium flux FluoZin2 fluorescence; actives lie on both sides; F/F0 rise rate, 10–20 s post-thallium. 3,700 tested, 23% active. shares compounds with KCC2 mod;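 active means thallium flux slope more than 3 SD above or below the plate's solvent-only control mean, mostly below; inconclusive means the two repeat wells disagreed; inactive means no significant shift from solvent-only controls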;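 further: raw slope with 0.1% DMSO as baseline and bumetanide as block control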
HEK293 Tl flux: thallium flux modulation in parental HEK cells, confirmation, counter-screen for KCC2 modulator project, cell-based, counterscreen 1. shares compounds with KCC2 mod. HEK293 parental cells, thallium flux FluoZin2, ouabain; baseline-ratio fluorescence slope, 10–20 s after thallium. thallium flux rate (normalised fluorescence) at 10 µM. 3,700 tested, 46% active. AID 1716, 2009;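 active means thallium flux rate significantly above the same plate's solvent-only control wells, beyond their mean plus 3 SD; inconclusive means the two replicate wells gave conflicting results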
KCC2 retest ouab: KCC2 inhibitors and activators, ouabain retest, confirmation, HEK-KCC2 cells; shares compounds with KCC2 mod; HEK293-KCC2, thallium flux FluoZin2 fluorescence; bidirectional: low = inhibitor, high = activator; raw Tl+ flux slope (below DMSO = inhibition, above = activation) at 10 µM; 3,700 tested, 48% active;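 active means thallium flux slope beyond 3 SD from same-plate DMSO control mean in most replicates, usually higher, sometimes lower; inconclusive means repeat tests gave conflicting results; inactive means no significant difference from controls in most replicates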;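 further: slope of initial-normalized fluorescence between seconds 10 and 20 after thallium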
HEK293 Tl flux2: native HEK Tl+ uptake effects, second counter-screen – HEK cells, counterscreen 2, counter-screen for KCC2 modulator project, confirmation; AID 1718, 2009; 3,700 tested, 33% active; thallium flux slope at 10 µM; shares compounds with KCC2 mod; HEK293 parental, thallium flux FluoZin-2 fluorescence slope;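 active means thallium flux slope above the same plate's solvent-control mean plus 3 SD in both duplicate wells; inconclusive means duplicate wells that disagreed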;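 further: run without ouabain in cells lacking the KCC2 cotransporter; slope of fluorescence scaled to its starting value between 10 and 20 s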
Starred values were filed as active, the others as inactive; i = inactive; ? = inconclusive; · = not tested or not shown; ! = not confirmed by another sample. Sampled rows, rich in hits. Any-hit rate of the full collection: about 4.1%.

SMILES	KCNQ1 inh	KCC2 mod	KCNQ1 act	KCNK3 inh	hERG rescue	KCNK9 inh	KCC2 sec1	KCC2 bumet counter	KCC2 secondary2	HEK293 Tl flux	KCC2 retest ouab	HEK293 Tl flux2
COc1cc(C(=O)NNC(=S)NC(=O)c2ccc(Cl)cc2)cc(OC)c1OC	i	13*	i	i	-11	i	0.017*	0.028*	0.038	0.017*	0.033*	0.012*
CC(=O)Nc1ccc(NC(=O)CSc2nccn2Cc2ccccc2)cc1	i	-1.9	i	i	-12	i	·	·	·	·	·	·
O=C(Nc1ccc(Cl)cn1)C1CCCN(c2ncnc3c2nc2n3CCCCC2)C1 (stereo not drawn)	i	·	i	i	-15	i	·	·	·	·	·	·
O=C(Nc1ccccc1)C(=O)Nc1ccccn1	i	·	i	i	-8	i	·	·	·	·	·	·
CC(C)Oc1ccc2c(=O)c(-c3ccccc3)coc2c1	i	-3.6*!	i	i	-9	i	0.0032*	0.0054	0.028	?	0.014*	0.0095
Cn1cc(CN2CCN(Cc3ccc4c(c3)OCO4)CC2)c(-c2ccccc2F)n1	i	·	i	i	-5	i	·	·	·	·	·	·
C[C@@H](C(=O)OCC(=O)Nc1cc(S(=O)(=O)N2CCOCC2)ccc1Cl)N1C(=O)C2CCCCC2C1=O (stereo partly drawn)	i	0.057	i	i	-10	i	·	·	·	·	·	·
S=c1[nH]nc(-c2ccc(Cl)cc2)n1/N=C/c1ccco1	i	21*	i	i	-4	i	0.007	0.029*	?	0.022*	0.033*	0.02*
O=C(CC(C(=O)N1CCc2ccccc21)n1ccnc1)N1CCc2ccccc2C1 (stereo not drawn)	i	-6.2*	i	i	-4	i	?	0.0049	0.024*	0.0069	?	0.01
O=C(NC(=S)N1CCc2ccccc21)C1CCC1	i	14*	i	i	-4	i	0.0082	0.025*	0.033	0.018*	?	0.016*
O=[N+]([O-])c1cc2c(cc1[N+](=O)[O-])OCCOCCOCCOCCO2	i	0.39	i	i	-4	i	·	·	·	·	·	·
COc1ccc(C(=O)CC(=O)Nc2ccc([N+](=O)[O-])cc2)cc1	i	·	i	i	-8	i	·	·	·	·	·	·
COC(=O)c1ccc(C2c3c(oc4ccccc4c3=O)C(=O)N2CCCN2CCOCC2)cc1 (stereo not drawn)	i	-4.5*	i	i	-7	i	0.0052	0.0061*	0.029	0.008	0.019	0.011
O=[N+]([O-])c1cc(Br)c(O)c(/C=N/Nc2nnnn2-c2cccc3ccccc23)c1	7*	-3.2*	i	i	-36	i	0.0073	0.004	?	?	?	0.0098
CCOCCCNC(=O)C(c1ccc(C)cc1)N(Cc1ccc2c(c1)OCO2)C(=O)CNC(C)=O (stereo not drawn)	i	-0.31	i	i	-3	i	·	·	·	·	·	·
Cc1cc(CC(C)C)n(-c2nc3ccccc3c(=O)n2OCc2ccccc2)n1	i	5.1*	i	i	-11	i	0.0086	0.023*	0.03	0.011*	0.052*	0.012*
FC(F)Sc1nc2ccccc2[nH]1	i	50*	i	i	-2	i	0.026*	0.11*	0.048*	0.05*	0.051*	0.024*
CCC(C)(NC(=O)CNC(C)=O)C(=O)NC1CCCCC1 (stereo not drawn)	i	·	i	i	-5	i	·	·	·	·	·	·
O=c1[nH]c(-c2ccccn2)nc2sc(-c3ccccc3)cc12	i	4.4*	i	i	-7	i	0.0097	0.018*	0.032	0.033*	?	0.015*
O=C(NCCc1ccccc1)c1nc2nc(-c3cccs3)cc(C(F)(F)F)n2n1	i	-2.5*	i	i	-12	i	0.0074	0.0066	0.028	0.0069	0.019	0.0096
CN(C)c1ccc(N2C(=NC(=O)C3CCCO3)SC3CS(=O)(=O)CC32)cc1 (stereo not drawn)	i	·	i	i	-9	i	·	·	·	·	·	·
CCCCCCCCCC(=O)NNC(=O)c1c(O)c2ccccc2n(CCC)c1=O	i	3.9*	i	i	-11	i	0.015	0.0099*	0.03	0.0092*	0.018	0.012
O=C1CN(C(=O)/C=C/c2ccc(Cl)cc2)c2ccccc2N1	i	0.049	i	i	-7	i	·	·	·	·	·	·
Cc1cccc(OCc2n[nH]c(=S)o2)c1	i	-4.8	i	i	-10	i	·	·	·	·	·	·
CC1(C)CCc2cc(-c3ccnc(=S)[nH]3)ccc2O1	i	·	i	i	-9	i	·	·	·	·	·	·
CCCCN(C)CCC(=O)Nc1ccc2c(c1)CCC2	i	6.1*	i	i	-12	i	0.0067	?	0.031	0.008	0.018	0.011
COc1ccc(/C=C/C(=O)OCC(=O)c2c[nH]c3ccccc23)cc1	·	·	·	i	·	·	·	·	·	·	·	·
